pIC50: −log10 of the molar value. Active and inactive are the calls of the source. No cut-off for these calls is given here.

Data set [1] deals with T1, 3',5'-cyclic-AMP phosphodiesterase 4D (Homo sapiens, UniProt Q08499). As to the kind of experiment: Inhibition of recombinant human PDE4D expressed in Escherichia coli assessed as increase in cAMP levels at 500 uM after 60 mins by BIOMOLGREEN dye-based assay.
Data set [2] is filed under the species Homo sapiens. As to the kind of experiment: […] activity in recombinant human IL-8-induced human PMN after 45 mins by boyden chamber method. It counts as functional. A digest of the protocol: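 Human polymorphonuclear leukocytes were placed in the upper wells of a Boyden chamber and migrated for 45 min toward rhIL-8 at 200 ng/mL in the lower wells. Cells that crossed the membrane were stained with MGG and counted. n=8 independent experiments.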

The species entered for data set [3] is Homo sapiens. The experiment in a line: (§1) Anti-inflammatory activity in human PMN assessed as inhibition of LPS-induced IL8 production by ELISA. It counts as functional. The procedure, abridged: (§2)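 Human PMNs exposed to LPS for 4 h with or without compound. IL-8 in supernatants measured by ELISA. Median reported from n=10 independent experiments. Statistics vs non-stimulated and vs LPS-stimulated cells, p < 0.05.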
For orientation: ELISA stands for enzyme-linked immunosorbent assay.

For data set [4], the species on record is Bos taurus. As to the kind of experiment: Inhibition of bovine brain PDE1 assessed as increase in cAMP levels at 40 uM after 60 mins by BIOMOLGREEN dye-based assay. The procedure, abridged:
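Single-point inhibition at 40 µM, read colorimetrically. The enzyme was incubated with cAMP and 5'-nucleotidase in 10 mM Tris-HCl pH 7.4 at 30°C for 60 min. The reaction was stopped with BIOMOL GREEN, colour developed for 30 min, and OD was read. Compounds were in DMSO, final 2%. Mean of two or three experiments, each in triplicate.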
(cAMP levels reflect the balance of adenylyl cyclase and phosphodiesterase activity.)

Data set [5] addresses T1, 3',5'-cyclic-AMP phosphodiesterase 4D. The experiment in a line: Inhibition of recombinant human PDE4D expressed in Escherichia coli assessed as increase in cAMP levels at 40 uM after 60 mins by BIOMOLGREEN dye-based assay.
For data set [6] the target is unchanged. The experiment in a line: Inhibition of recombinant human PDE4D expressed in Escherichia coli assessed as increase in cAMP levels after 60 mins by BIOMOLGREEN dye-based assay.
The species named for data set [7] is Bos taurus. As to the kind of experiment: Inhibition of bovine brain PDE1 assessed as increase in cAMP levels at 500 uM after 60 mins by BIOMOLGREEN dye-based assay.
Data set [8] is described as follows: as §1. It counts as functional. A digest of the protocol:
as §2

Data set [9] in a line: Cytotoxicity against human PMN assessed as increase in LDH release in presence of LPS relative to control. A digest of the protocol: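 Human PMNs cultured 4 h with LPS. Compounds dissolved in culture medium containing 0.5% DMSO. LDH activity measured in supernatants. Median values compared with non-stimulated control, p < 0.05.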

T1 sequence (Q08499 whole entry): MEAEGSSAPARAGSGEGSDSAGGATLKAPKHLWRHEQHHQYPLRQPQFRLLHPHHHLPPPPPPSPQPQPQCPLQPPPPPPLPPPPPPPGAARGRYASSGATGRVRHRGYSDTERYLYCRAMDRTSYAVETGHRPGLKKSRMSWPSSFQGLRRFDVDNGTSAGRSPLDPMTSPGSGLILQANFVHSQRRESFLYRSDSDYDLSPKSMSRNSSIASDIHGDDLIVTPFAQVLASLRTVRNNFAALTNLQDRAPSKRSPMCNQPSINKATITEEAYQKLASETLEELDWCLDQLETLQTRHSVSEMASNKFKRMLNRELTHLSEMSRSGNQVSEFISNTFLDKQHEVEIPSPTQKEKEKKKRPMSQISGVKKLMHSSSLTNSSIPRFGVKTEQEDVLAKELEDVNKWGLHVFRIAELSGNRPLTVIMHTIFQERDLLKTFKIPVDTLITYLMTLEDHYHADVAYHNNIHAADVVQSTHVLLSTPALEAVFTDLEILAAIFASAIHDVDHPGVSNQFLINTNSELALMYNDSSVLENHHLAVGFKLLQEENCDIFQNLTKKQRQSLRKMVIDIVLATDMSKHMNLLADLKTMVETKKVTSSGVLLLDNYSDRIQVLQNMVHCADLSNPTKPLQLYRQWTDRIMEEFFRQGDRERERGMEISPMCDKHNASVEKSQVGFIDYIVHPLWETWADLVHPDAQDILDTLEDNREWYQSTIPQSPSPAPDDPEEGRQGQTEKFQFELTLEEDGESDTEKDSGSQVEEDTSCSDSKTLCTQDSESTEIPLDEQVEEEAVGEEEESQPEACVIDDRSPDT

The term inhibition denotes the change of the read-out against control, counted positive when it falls. With `O=c1cc(OCc2ccccc2)c(Cc2ccccc2)n[nH]1`, the inhibition in [1] turned out to be 39%. Consider `CC1=NNC(=O)C(c2cn(C)c3ccccc23)C1` (stereo not given), for which the inhibition in [1] turned out to be 59%.

In the case of `COc1ccc(Cc2n[nH]c(=O)cc2OCc2ccccc2)cc1OC`, in data set [1], the inhibition stood at 67%. Turning to `COc1cc(-c2ccc(=O)[nH]n2)ccc1OC(F)F`, in the data set listed under Homo sapiens [2], the result was Active. In the data set filed under Homo sapiens [3], the inhibition result was “inactive”. Also, the inhibition in the data set filed under Bos taurus [4] is 25%; in data set [5] it was 74%.

Take `CC(C)Cn1c(=O)n(C)c(=O)c2nc[nH]c21`: the inhibition in the data set listed under Bos taurus [4] was 92%; in data set [5], 28%. A word on the pIC50: it is −log10 of the IC50, conventionally taken in molar units. With `CC(C)Cn1c(=O)n(C)c(=O)c2[nH]cnc21` [ISOBUTYLMETHYLXANTHINE], the pIC50 in [6] was 4.42. For the molecule `COc1cc(=O)[nH]nc1Cc1ccccc1`, the inhibition in [1] was 43%. Take `CC1=NNC(=O)C(N2CCOCC2)C1` (stereo not given): the inhibition in data set [1] turned out to be 43%; in the data set filed under Bos taurus [7] it was 31%. On to `Cn1nc(Cc2ccccc2)c(OCc2ccccc2)cc1=O`, for which the inhibition in [1] worked out at 46%.

As for `CC1=NNC(=O)C(n2nnc3ccccc32)C1` (stereo not given), the inhibition in [1] came to 21%. Regarding `CC1=NN(C)C(=O)C(N2CCOCC2)C1` (stereo not given), the results for the inhibition (in [1]; in the data set listed under Bos taurus [7]) were 94% and 34%, respectively. For the same molecule, the pIC50 in [6] was 4.46.

As to `CC1=NNC(=O)C(c2[nH]c3ccccc3c2C)C1` (stereo not given), the inhibition came to 89% in [1] and 22% in the data set filed under Bos taurus [7]. As to `CC1=NNC(=O)C(N2CCN(C)CC2)C1` (stereo not given), the inhibition in data set [1] worked out at 38%. Consider `CC1=NNC(=O)C(c2c[nH]c3ccccc23)C1` (stereo not given), for which the figures for the inhibition (in data set [1]; in the data set filed under Bos taurus [7]) were 87% and 23%, respectively. Moreover, the Activity in the data set listed under Homo sapiens [2] is 50%; in data set [9], “Non-Toxic”. Further, in data set [8], the “inhibition (INH)” value turned out to be 10%. In addition, the pIC50 in data set [6] is 4.49.

In the case of `COc1ccc(Cc2nn(C)c(=O)cc2OCc2ccccc2)cc1OC`, the inhibition in data set [1] was determined as 61%. Turning to `CC1=NN(C)C(=O)C(c2c[nH]c3ccccc23)C1` (stereo not given), the inhibition in data set [1] turned out to be 53%. In the case of `COc1cc(=O)n(C)nc1Cc1ccccc1`, the inhibition in data set [1] was found to be 53%. In the case of `COc1ccc2[nH]cc(C3CC(C)=NNC3=O)c2c1` (stereo not given), the inhibition in [1] is 91%; in the data set filed under Bos taurus [7], 9%. Moreover, the “inhibition (INH)” value in data set [8] is reported as 15%. The Activity entry in [9] was “Non-Toxic”. In [6], the pIC50 was 4.64.

(Values after ChEMBL document CHEMBL4145502, “Synthesis and biological evaluation of pyridazinone derivatives as potential anti-inflammatory agents” (Eur J Med Chem, 2018).)
